For this data set, the system named is MS2 coat protein. Kind of data set: apparent Kd, MS2 coat protein; higher = weaker binding; RNA-MaP array. In short, it runs like this: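 RNA designs were transcribed from sequenced DNA templates on an Illumina sequencing chip and then incubated at room temperature with fluorescently labeled MS2 coat protein at 1.5 nM to 3 μM, with or without input ligand, in Tris-HCl pH 7.5 buffer containing KCl, MgCl2, BSA, DTT, tRNA and Tween20. Incubation lasted 0.8–1.5 h at the lowest protein concentrations and 10–20 min at the highest. Apparent Kd is the median of binding-curve fits made for each cluster. Designs measured on fewer than 10 clusters were excluded.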

Setting [1] is: designed as: OFF switch for flavin mononucleotide, no ligand.
[2] abbreviates: ligand present: flavin mononucleotide, designed as: OFF switch for flavin mononucleotide.
Setting [3] is: designed as: OFF switch for tryptophan, no ligand.
[4] abbreviates: ligand present: tryptophan, designed as: OFF switch for tryptophan.
Where [5] appears, read: designed as: OFF switch for theophylline, no ligand.
Setting [6] is: ligand present: theophylline, designed as: OFF switch for theophylline.
The mark [7] stands for this setting: designed as: ON switch for flavin mononucleotide, no ligand.
Where [8] appears, read: ligand present: flavin mononucleotide, designed as: ON switch for flavin mononucleotide.

These results are taken from the EternaBench riboswitch data.

For the sequence “UACAUUAUAGAGAAGGAUUACUCACACAUGAGGAUCACCCAUGUGUCCAUCAUGGCUGUAGGUUAAUAGGAUAUCUUAGAAGUG”, the apparent Kd (usually the concentration giving half-maximal binding under the conditions of the assay) came to 64.1 nM under setting [1] and 155 nM under setting [2].
In the case of “CAAAAUGCGGCGGCCGCCACUCAGCUCCGUGUGGUUGGUCAUCUUAACAUGAGGAUCACCCAUGUGAGGACCGGGCCAGCGAGUG”, the “apparent Kd” value under setting [3] turned out to be 13.5 nM and the “apparent Kd” value under setting [4] was 13.9 nM.
As for “UGUGGGUCCGAAGAUACCAGCCAGCACAGCAUGUGUUUAAACAUGAGGAUCACCCAUGUCGGCCCUUGGCAGCUUGGUUUGGACG”, the “apparent Kd” value runs as follows: under setting [5], 15.5 nM; under setting [6], 12.1 nM.
Turning to “UAACGUAGCCGAGGAUAUAGUAGCGAUCAACAGAAACAUGAGGAUCACCCAUGUGCCACAAAAGACUAGAAGGCGGGCAACCCA”, the “apparent Kd” value is, setting by setting: under setting [7], 15.4 nM; under setting [8], 11.2 nM.
Regarding “CCUCGGCCAUCAGGAUAUCAUUCUCCGAUGCGGAACAUGAGGAUCACCCAUGUUGGGUACCCGUGUGAGAAGGGAUGCGUACGG”, the “apparent Kd” value is, setting by setting: under setting [1], 74.3 nM; under setting [2], 62.2 nM.
For “GGAUUGAUAGGAUAUACAUAGAUGUAGGAGCCUUCACUCCCACAUGAGGAUCACCCAUGUAGAAGGAUCAGUAA”, the “apparent Kd” value is 12.1 nM under setting [1] and 23.6 nM under setting [2].
For the sequence “CUAUGGGAUAAGGAUAUAAUAAUUGAGAAGGAGUUAGAAGGUAUAACAUGAGGAUCACCCAUGUGAGGGCCCUA”, the “apparent Kd” value worked out at 9.22 nM under setting [1] and 9.07 nM under setting [2].
With “UGUAGACAUGAGGAUCACCCAUGUGCAACUGCAACAGGAUAUAGGGAGCGAUAGGAACGCCUAGAAGGGUUGAUCU”, the “apparent Kd” value under setting [7] came to 28.2 nM and the “apparent Kd” value under setting [8] was 24.6 nM.
As to “GGUCCAAUAGGAUAUACAUGAGGAUCACCCAUGUAAUGGAAGCUCGGGUUUUGGUACUGUAGAAGGAUUGGGAC”, the “apparent Kd” value under setting [1] was found to be 25.8 nM and the “apparent Kd” value under setting [2] was 40.9 nM.
As for “GCCUCGAACUCAGGAUAUCAGAGAGGUUGCCGCUGAGAAGGGAGACAUGAGGAUCACCCAUGUACAGUCAUGACCGUCGAGUUG”, the “apparent Kd” value was 65.8 nM under setting [7] and 84 nM under setting [8].
Turning to “UUUACACACUCAGGAUAUGAAUUCAAUUUAUCGGGCCGCUAACAUGAGGAUCACCCAUGUAACAUUCAGAAGGGAGAAGAGCCA”, the “apparent Kd” value under setting [1] was 17.5 nM and the “apparent Kd” value under setting [2] was 13.7 nM.
For “UGAGAACAUGUCUUUAAGUUUACCUCUGAUACCAGAUUGAAAGGCAUCCCUUGGCAGCAGCAUACAUGAGGAUCACCCAUGUCCU”, the “apparent Kd” value under setting [5] was determined as 111 nM and the “apparent Kd” value under setting [6] worked out at 138 nM.
With “GGAGUGUGAGGAUAUGACGCGCCAGGCACACUUGAAUGCGCUCAGAAGGCACAUGAGGAUCACCCAUGUAAGCA”, the “apparent Kd” value by setting is: under setting [1], 8.29 nM; under setting [2], 13.3 nM.
In the case of “AAAUGAGCGCAUCCCUAACAUGAGGAUCACCCAUGUGCUACAGAGGAUAUCGUCACCAUAUCUCACGAGAAGGCUGGUAUAUUG”, the “apparent Kd” value was found to be 9.25 nM under setting [1] and 11.4 nM under setting [2].
“UCGACAUCAGGAUAUACGAUGGAGUAGUUACGAGUAUCACGACAUGAGGAUCACCCAUGUAGAAGGGAUCGUCC”: the “apparent Kd” value reads like this: under setting [1], 21.4 nM; under setting [2], 17.7 nM.
The matching figures for “GAUAGGUGAGGAUAUGUGAGUGAUCACAUGAGGAUCACCCAUGUUGACUCAUGUUGGCUUACAGAAGGCACAGGAA”: 137 nM and 97.2 nM.
Turning to “ACUUCAGAUACAGGAUAUAGCGUAACAUGAGGAUCACCCAUGUCUUGAUGCCUCUGUCGCGACGACUAGAAGGGUAAGCUUUGA”, the “apparent Kd” value was 91.6 nM under setting [1] and 86.7 nM under setting [2].
Take “CCGCCUCGCGUCAGGAUAUGUAACAAUUGUCAAAUACAGAAGGGACAUGAGGAUCACCCAUGUUUACAUACCAA”: the “apparent Kd” value by setting is: under setting [1], 18 nM; under setting [2], 42.2 nM.
Regarding “AACACACCAAAUGAUACCAGCUACAACAUGAUACAAAACCACAUGAGGAUCACCCAUGUAAGCCCUUGGCAGCAUACUACUGUAA”, the “apparent Kd” value under setting [5] turned out to be 18.1 nM and the “apparent Kd” value under setting [6] amounted to 42.5 nM.
“GUGAUGCCUUACACAUGAGGAUCACCCAUGUGGUGUAAGCGUAGAAGGUGAAUAUAUUCCAUAGUCAAGGAUAUACGAACAAUC”: the “apparent Kd” value under setting [1] stood at 12.2 nM and the “apparent Kd” value under setting [2] came to 11.5 nM.
With “CGGCGCUUAGGAUAUUAGAGAUGCAACAUGAGGAUCACCCAUGUGAUGAGGGUUGGCAGCUAAGAAGGAAGCAUCC”, the “apparent Kd” value was found to be 86 nM under setting [1] and 61.5 nM under setting [2].
Consider “UUCUUUGACGAGAAGGUCUCAACAUGAGGAUCACCCAUGUGAAUUAAUGGAACCAGGCCUGUUUAGAAGGAUAUCGCGGGAGUU”, for which the “apparent Kd” value under setting [1] was 10.9 nM and the “apparent Kd” value under setting [2] stood at 13.8 nM.
Take “CUGCCACGAACGGCCGCCACUUACAUGAGGAUCACCCAUGUGCCUGCGCACAAAGAAUGUCAAGAAAGGACCGGGUUCAAAUAGU”: the “apparent Kd” value is, setting by setting: under setting [3], 61.3 nM; under setting [4], 66.8 nM.
